{"source": "ChEMBL document CHEMBL1130191", "about": "(J Med Chem, 1997)", "key": {"B16": {"tested_on": "B16", "experiment": "Inhibition of murine B16 Melanoma cell proliferation", "assay_type": "functional, cell-based, Mus musculus", "how_it_was_run": "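Clonogenic assay: B16 melanoma cells (EMEM with 10% FCS, 37 °C, 5% CO2) seeded 200 per dish, attached 20 h, exposed to increasing drug concentrations 24 h, washed, regrown 12 days; methanol-fixed, crystal violet-stained, colonies >50 cells counted. IC50 is concentration giving 50% cloning efficiency versus untreated.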"}, "Bacillus cereus": {"tested_on": "Bacillus cereus", "experiment": "Antimicrobial activity against Bacillus cereus", "assay_type": "functional", "how_it_was_run": "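B. cereus ATCC 14579 in Mueller-Hinton broth pH 7.4, compounds diluted in DMSO across 12 tubes spanning 100 to 0.05 μg/mL; growth read after 24 h at 27 °C; MIC taken as lowest inhibitory concentration. Disk diffusion screen also run: 6 mm paper disks carrying 300 μg drug in DMSO, 24 h at 27 °C.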"}, "P388 [1]": {"tested_on": "P388", "experiment": "Inhibition of P388 Leukemia cell proliferation", "assay_type": "functional, cell-based", "settings": "Mus musculus", "how_it_was_run": "(§1)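 P388 murine leukemia cells exposed to a range of drug concentrations for 96 h at 37 °C; viability scored by neutral red staining; IC50 is the concentration giving 50% growth inhibition.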"}, "[2]": {"target": "Protein kinase C alpha type (Homo sapiens, UniProt P17252)", "experiment": "Inhibition of Protein kinase C alpha", "how_it_was_run": "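Recombinant PKC-α, partially purified; protamine sulfate substrate without phosphatidylserine or diacylglycerol; γ-33P incorporation measured by spotting aliquots on P81 paper. Compounds serially diluted 10-fold in DMSO/water 50:50. Two independent experiments; IC50 in μM.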"}, "[3]": {"tested_on": "DNA topoisomerase II (Bos taurus)", "experiment": "Inhibition of calf thymus Topoisomerase-2"}, "[4]": {"tested_on": "DNA topoisomerase I (Bos taurus)", "experiment": "Inhibition of calf thymus Topoisomerase-I"}, "P388 [5]": {"tested_on": "P388", "experiment": "Inhibition of P388 murine leukemia cell proliferation", "assay_type": "functional, cell-based", "settings": "Mus musculus", "how_it_was_run": "as §1"}}}
{"compound": "CO[C@H]1[C@H](O)[C@@H](O)[C@H](n2c3c(Cl)cccc3c3c4c(c5c6cccc(Cl)c6[nH]c5c32)C(=O)N(C)C4=O)O[C@@H]1CO", "values": [{"measurement": "IC50", "setting": "B16; Mus musculus, B16", "result": 0.61, "unit": "µM"}, {"measurement": "MIC", "setting": "Bacillus cereus; Bacillus cereus, read-out: MIC", "result": "> 85", "unit": "µM"}, {"measurement": "IC50", "setting": "P388 [1]", "result": 0.6, "unit": "µM"}, {"measurement": "IC50", "setting": "[2]", "result": "> 100", "unit": "µM"}]}
{"compound": "CC1OC(n2c3ccccc3c3c4c(c5c6ccccc6[nH]c5c32)C(=O)N(C)C4=O)C(O)C(O)C1O", "note": "(stereo in doubt; 14) [listing 1 of 2 here]", "values": [{"measurement": "IC50", "setting": "B16; Mus musculus, B16", "result": 3.75, "unit": "µM"}, {"measurement": "MIC", "setting": "Bacillus cereus", "result": 3.1, "unit": "µM"}, {"measurement": "IC50", "setting": "P388 [1]", "result": 6.2, "unit": "µM"}, {"measurement": "IC50", "setting": "[2]", "result": "> 100", "unit": "µM"}]}
{"compound": "CN1C(=O)c2c(c3c4ccccc4n(C4OC(CO)C(O)C(O)C4O)c3c3[nH]c4ccccc4c23)C1=O", "note": "(stereo in doubt; 10) [listing 1 of 2 here]", "values": [{"measurement": "IC50", "setting": "B16; b16", "result": 5.4, "unit": "µM"}, {"measurement": "IC50", "setting": "[2]", "result": 99, "unit": "µM"}]}
{"compound": "CC1OC(n2c3ccccc3c3c4c(c5c6ccccc6[nH]c5c32)C(=O)N(C)C4=O)C(O)C(O)C1O", "note": "(stereo in doubt; 14) [listing 2 of 2 here]", "values": [{"measurement": "MIC", "setting": "[3]", "result": "> 20", "unit": "µM"}, {"measurement": "MIC", "setting": "[4]", "result": 2000, "unit": "nM"}]}
{"compound": "CN1C(=O)c2c(c3c4ccccc4n(C4OC(CO)C(O)C(O)C4O)c3c3[nH]c4ccccc4c23)C1=O", "note": "(stereo in doubt; 9) [listing 1 of 2 here]", "values": [{"measurement": "IC50", "setting": "[2]", "result": 62, "unit": "µM"}]}
{"compound": "CC(=O)OCC1OC(n2c3ccccc3c3c4c(c5c6ccccc6[nH]c5c32)C(=O)N(C)C4=O)C(OC(C)=O)C(OC(C)=O)C1OC(C)=O", "note": "(stereo in doubt; 3) [listing 1 of 2 here]", "values": [{"measurement": "MIC", "setting": "[3]", "result": "> 15", "unit": "µM"}, {"measurement": "MIC", "setting": "[4]", "result": "> 15000", "unit": "nM"}]}
{"compound": "CC(=O)OCC1OC(n2c3ccccc3c3c4c(c5c6ccccc6[nH]c5c32)C(=O)N(C)C4=O)C(OC(C)=O)C(OC(C)=O)C1OC(C)=O", "note": "(stereo in doubt; 6) [listing 1 of 2 here]", "values": [{"measurement": "IC50", "setting": "B16; b16", "result": 75, "unit": "µM"}, {"measurement": "IC50", "setting": "[2]", "result": "> 100", "unit": "µM"}]}
{"compound": "CC(=O)OCC1OC(n2c3ccccc3c3c4c(c5c6ccccc6[nH]c5c32)C(=O)N(C)C4=O)C(OC(C)=O)C(OC(C)=O)C1OC(C)=O", "note": "(stereo in doubt; 4) [listing 1 of 2 here]", "values": [{"measurement": "MIC", "setting": "[3]", "result": "> 15", "unit": "µM"}, {"measurement": "MIC", "setting": "[4]", "result": "> 15000", "unit": "nM"}]}
{"compound": "CC1OC(n2c3ccccc3c3c4c(c5c6ccccc6[nH]c5c32)C(=O)N(C)C4=O)C(O)C(O)C1O", "note": "(stereo in doubt; 13) [listing 1 of 2 here]", "values": [{"measurement": "IC50", "setting": "B16; b16", "result": 4.75, "unit": "µM"}, {"measurement": "MIC", "setting": "Bacillus cereus", "result": 103, "unit": "µM"}, {"measurement": "IC50", "setting": "[2]", "result": 82, "unit": "µM"}]}
{"compound": "CN1C(=O)c2c(c3c4ccccc4n(C4OC(CO)C(O)C(O)C4O)c3c3[nH]c4ccccc4c23)C1=O", "note": "(stereo in doubt; 9) [listing 2 of 2 here]", "values": [{"measurement": "MIC", "setting": "[3]", "result": "> 20", "unit": "µM"}, {"measurement": "MIC", "setting": "[4]", "result": 6000, "unit": "nM"}]}
{"compound": "CC(=O)OCC1OC(n2c3ccccc3c3c4c(c5c6ccccc6[nH]c5c32)C(=O)N(C)C4=O)C(OC(C)=O)C(OC(C)=O)C1OC(C)=O", "note": "(stereo in doubt; 5)", "values": [{"measurement": "MIC", "setting": "[3]", "result": "> 15", "unit": "µM"}, {"measurement": "MIC", "setting": "[4]", "result": "> 15000", "unit": "nM"}]}
{"compound": "CC(=O)OCC1OC(n2c3ccccc3c3c4c(c5c6ccccc6[nH]c5c32)C(=O)N(C)C4=O)C(OC(C)=O)C(OC(C)=O)C1OC(C)=O", "note": "(stereo in doubt; 6) [listing 2 of 2 here]", "values": [{"measurement": "MIC", "setting": "[3]", "result": "> 15", "unit": "µM"}, {"measurement": "MIC", "setting": "[4]", "result": "> 15000", "unit": "nM"}]}
{"compound": "CO[C@H]1[C@H](O)[C@@H](O)[C@H](n2c3ccccc3c3c4c(c5c6ccccc6[nH]c5c32)C(=O)NC4=O)O[C@@H]1CO", "values": [{"measurement": "MIC", "setting": "Bacillus cereus; Bacillus cereus, read-out: MIC", "result": "> 97", "unit": "µM"}, {"measurement": "IC50", "setting": "P388 [1]", "result": 6.8, "unit": "µM"}, {"measurement": "IC50", "setting": "[2]", "result": "> 100", "unit": "µM"}, {"measurement": "MIC", "setting": "[3]", "result": "> 19", "unit": "µM"}, {"measurement": "MIC", "setting": "[4]", "result": 1950, "unit": "nM"}]}
{"compound": "CN1C(=O)c2c(c3c4ccccc4n(C4OC(CO)C(O)C(O)C4O)c3c3[nH]c4ccccc4c23)C1=O", "note": "(stereo in doubt; 7) [listing 1 of 2 here]", "values": [{"measurement": "IC50", "setting": "B16; b16", "result": 0.52, "unit": "µM"}, {"measurement": "MIC", "setting": "Bacillus cereus; Bacillus cereus, read-out: MIC", "result": 6.2, "unit": "µM"}, {"measurement": "IC50", "setting": "P388 [1]", "result": 6, "unit": "µM"}, {"measurement": "IC50", "setting": "[2]", "result": 59, "unit": "µM"}]}
{"compound": "CN1C(=O)c2c(c3c4ccccc4n(C4OC(CO)C(O)C(O)C4O)c3c3[nH]c4ccccc4c23)C1=O", "note": "(stereo in doubt; 8) [listing 1 of 2 here]", "values": [{"measurement": "MIC", "setting": "[3]", "result": "> 20", "unit": "µM"}, {"measurement": "MIC", "setting": "[4]", "result": 2000, "unit": "nM"}]}
{"compound": "CC1OC(n2c3ccccc3c3c4c(c5c6ccccc6[nH]c5c32)C(=O)N(C)C4=O)C(O)C(O)C1O", "note": "(stereo in doubt; 13) [listing 2 of 2 here]", "values": [{"measurement": "MIC", "setting": "[3]", "result": "> 20", "unit": "µM"}, {"measurement": "MIC", "setting": "[4]", "result": "> 20000", "unit": "nM"}]}
{"compound": "CN1C(=O)c2c(c3c4ccccc4n(C4OC(CO)C(O)C(O)C4O)c3c3[nH]c4ccccc4c23)C1=O", "note": "(stereo in doubt; 8) [listing 2 of 2 here]", "values": [{"measurement": "IC50", "setting": "B16; b16", "result": 3.3, "unit": "µM"}, {"measurement": "MIC", "setting": "Bacillus cereus", "result": 12.4, "unit": "µM"}, {"measurement": "IC50", "setting": "[2]", "result": "> 100", "unit": "µM"}]}
{"compound": "CN1C(=O)c2c(c3c4ccccc4n(C4OC(CO)C(O)C(O)C4O)c3c3[nH]c4ccccc4c23)C1=O", "note": "(stereo in doubt; 10) [listing 2 of 2 here]", "values": [{"measurement": "MIC", "setting": "[3]", "result": "> 20", "unit": "µM"}, {"measurement": "MIC", "setting": "[4]", "result": 600, "unit": "nM"}]}
{"compound": "CC(=O)OCC1OC(n2c3ccccc3c3c4c(c5c6ccccc6[nH]c5c32)C(=O)N(C)C4=O)C(OC(C)=O)C(OC(C)=O)C1OC(C)=O", "note": "(stereo in doubt; 4) [listing 2 of 2 here]", "values": [{"measurement": "IC50", "setting": "B16; b16", "result": 78, "unit": "µM"}, {"measurement": "MIC", "setting": "Bacillus cereus; Bacillus cereus, read-out: MIC", "result": "> 74", "unit": "µM"}, {"measurement": "IC50", "setting": "P388 [1]", "result": "> 15", "unit": "µM"}]}
{"compound": "CC(=O)OCC1OC(n2c3ccccc3c3c4c(c5c6ccccc6[nH]c5c32)C(=O)N(C)C4=O)C(OC(C)=O)C(OC(C)=O)C1OC(C)=O", "note": "(stereo in doubt; 3) [listing 2 of 2 here]", "values": [{"measurement": "IC50", "setting": "B16; b16", "result": 2.5, "unit": "µM"}, {"measurement": "IC50", "setting": "[2]", "result": "> 100", "unit": "µM"}]}
{"compound": "CN1C(=O)c2c(c3c4ccccc4n(C4OC(CO)C(O)C(O)C4O)c3c3[nH]c4ccccc4c23)C1=O", "note": "(stereo in doubt; 7) [listing 2 of 2 here]", "values": [{"measurement": "MIC", "setting": "[3]", "result": "> 20", "unit": "µM"}, {"measurement": "MIC", "setting": "[4]", "result": "> 20000", "unit": "nM"}]}
{"compound": "CO[C@H]1[C@H](O)[C@@H](O)[C@H](n2c3ccccc3c3c4c(c5c6ccccc6[nH]c5c32)C(=O)N(C)C4=O)O[C@@H]1CO", "values": [{"measurement": "IC50", "setting": "B16; Mus musculus, B16", "result": 1.06, "unit": "µM"}, {"measurement": "MIC", "setting": "Bacillus cereus; Bacillus cereus, read-out: MIC", "result": 1.55, "unit": "µM"}, {"measurement": "IC50", "setting": "P388 [1]", "result": 0.7, "unit": "µM"}, {"measurement": "IC50", "setting": "[2]", "result": "> 100", "unit": "µM"}, {"measurement": "MIC", "setting": "[4]", "result": 600, "unit": "nM"}]}
{"compound": "CO[C@H]1[C@H](O)[C@@H](O)[C@H](n2c3c(Cl)cccc3c3c4c(c5c6cccc(Cl)c6[nH]c5c32)C(=O)NC4=O)O[C@@H]1CO", "note": "[REBECCAMYCIN]", "values": [{"measurement": "MIC", "setting": "Bacillus cereus; Bacillus cereus, read-out: MIC", "result": 10.9, "unit": "µM"}, {"measurement": "IC50", "setting": "P388 [5]", "result": 500, "unit": "nM"}, {"measurement": "IC50", "setting": "[2]", "result": "> 100", "unit": "µM"}]}
